Consider 98 molecules from ChEMBL document CHEMBL4513216, “Probing the Open Global Health Chemical Diversity Library for Multistage-Active Starting Points for Next-Generation Antimalarials” (ACS Infect Dis, 2020).

This series in a line: Toxicity liver stage against HepG2, at 10uM. In kind it is cell-based. Details: test concentration 10 uM, cell line HepG2-A16-CD81EGFP. The following applies: human, HepG2-A16-CD81EGFP cells; read-out: INHIBITION
The gist of the method:
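Uninfected HepG2-A16-CD81EGFP cells, 3 × 10^3 per well, 1536-well, plated on prespotted compound at 10 μM final, parasite-free screening media added to match infected plates; puromycin 10 μM positive, DMSO 0.5% negative; run in parallel with 48 h PbLuc assay at 37 °C, 5% CO2; viability by CellTiter-Glo luminescence, normalized to controls.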
For `CC(C)Oc1cccc(C(=O)C2CCCN(C(=O)c3ccccn3)C2)c1` (stereo not drawn), the cytotoxicity at 10 µM is -7.67%.
To `Cc1noc([C@@H]2C[C@H](NC(=O)Nc3ccccc3)CN2C)n1` belongs -1.89%; to `COC(=O)Nc1nc2c(s1)CN(C(=O)NCc1cccs1)CC2`, 3.89%.
As to `Cn1c(=O)n(C)c2cc(NS(=O)(=O)Cc3ccccc3)ccc21`, the cytotoxicity at 10 µM is -4.62%.
With `COc1ccc(C)cc1-c1csc(N)c1C#N`, the cytotoxicity at 10 µM was -5.18%.
To `Cc1nn(C)cc1-c1cc(C(F)F)nc2sc(C(N)=O)c(N)c12` belongs 2.6%; to `CCn1ncc(CN(C)C(=O)c2cc(C(F)(F)F)n(C)n2)c1C`, 3.87%; to `Clc1cccc(-n2cnnn2)c1N1CCOCC1`, 9.43%.
In the case of `COc1cc(C2SCC(=O)Nc3[nH]ncc32)c(OC)c2c1OCO2` (stereo not drawn), the cytotoxicity at 10 µM worked out at 6.63%.
For `Cc1ccncc1CN1CCOCC1c1[nH]ncc1C` (stereo not drawn) the value was 1.78%; for `Cn1cc(CN2CCCC(n3c(=O)oc4ccccc43)C2)cn1` (stereo not drawn), -0.18%; for `NC(=O)CS(=O)(=O)Cc1ccc(F)cc1`, -3.71%.
For `CC(C(=O)NCC(C)(C)c1ccc2c(c1)OCCO2)n1cncn1` (stereo not drawn) the value was 13.8%; for `Cc1ccc(-c2ncc(CN3CCN(C(=O)N(C)C)CC3)s2)o1`, -3.25%.
For `CCc1nnc(NC(=O)NCCN(C)C(=O)OC(C)(C)C)s1` the value was -1.6%; for `CC(=O)NCc1ccc(C(=O)N2CCCc3c(F)ccc(C)c32)o1`, -0.883%.
As to `COCC(C)NC(=O)N(C)Cc1cc(C)on1` (stereo not drawn), the cytotoxicity at 10 µM amounted to 6.27%.
Turning to `CCOC1CCN(C(=O)NCc2cccc(-n3cccn3)c2)CC1`, the cytotoxicity at 10 µM stood at 0.944%.
Take `CCOCC(=O)Nc1ccc(N2CCSCC2)cc1C`: the cytotoxicity at 10 µM amounted to 9.53%.
For `COc1cccc(CNc2nc(N3CCOCC3)ns2)c1OC`, the cytotoxicity at 10 µM was -2.76%.
To `c1csc(-c2cc(CN3CCN(c4cnccn4)CC3)no2)c1` belongs -0.523%; to `CCC1CCCCN1CCc1ccncc1` (stereo not drawn), 2.4%; to `Cc1cc(Nc2ccc3c(c2)CC(=O)N3)nc(C(C)C)n1`, 3.67%.
To `COC(=O)c1cc(OC)ccc1NCC(=O)NCC(=O)N1CCCC1` belongs 0.431%; to `CN(C)CCNC(=O)Cc1cccc(I)c1`, -3.23%; to `COC(=O)CCNC(=O)c1nnn(-c2ccc(F)cc2)c1C1CC1`, -12.1%.
Take `COc1ccnc(N2CCN(C(=O)c3csnn3)CC2)n1`: the cytotoxicity at 10 µM was -0.581%.
To `COCCOCC(=O)N1CCc2cc(Cl)cc(Cl)c2C1` belongs 1.4%; to `N#Cc1ccc(F)c(CNC(=O)NC(CO)c2ccccc2)c1` (stereo not drawn), 4.16%; to `CCc1nnc(C2Cc3ccccc3CN2Cc2ncc(Cl)n2C)o1` (stereo not drawn), 12.5%.
For the molecule `CC(C(=O)Nc1ccnn1C(C)C)N1CCc2nn(C)c(=O)cc2C1` (stereo not drawn), the cytotoxicity at 10 µM was determined as 3.95%.
To `Cc1noc(CN(Cc2cccc(C#N)c2)Cc2cccs2)n1` belongs 3.8%; to `O=C(CN1CCCC1CC(=O)c1ccccc1)NCc1ccccn1` (stereo not drawn), 1.39%; to `CN(C)C(=O)C1CCCN1c1ccnc2ccsc12` (stereo not drawn), -16.8%.
Take `COCc1nc(CNC2CCCc3c2cnn3C(C)(C)C)cs1` (stereo not drawn): the cytotoxicity at 10 µM is -1.62%.
`Cc1cc(CN(C)Cc2ncc(-c3cccs3)o2)no1`: the cytotoxicity at 10 µM worked out at 11%.
Regarding `COc1cc(F)ccc1N1CCN(Cc2nnc(C3CC3)o2)CC1`, the cytotoxicity at 10 µM was determined as 14.8%.
On to `COCC(C)(CCO)NC(=O)Nc1c(F)cccc1Br` (stereo not drawn), for which the cytotoxicity at 10 µM was 3.79%.
To `Cn1cc(C2CCCN2CCCn2c(=O)oc3ccccc32)cn1` (stereo not drawn) belongs 5.63%; to `Cn1cc(CNc2cnn(CCO)c2)c(-c2ccncc2)n1`, 1.56%.
For `O=C(CN1CCCC1Cn1cccn1)NC1CCOCC1` (stereo not drawn) the value was -23.2%.
Turning to `O=C(CCNC(=O)c1ccccc1N1CCOCC1)NC1CCCC1`, the cytotoxicity at 10 µM was -17.8%.
With `COCC(=O)N1CC[C@@H]2O[C@H](COCc3csc(C)n3)CC[C@@H]21`, the cytotoxicity at 10 µM is -85.8%.
To `O=C(N1CCCC1)N1CCCC2(CCN(c3ccsc3)C2=O)C1` (stereo not drawn) belongs -74.1%; to `O=C(O)c1cnc(-c2cccc3c2CCNC3)c(Cl)c1`, 8.97%.
For the molecule `COc1cccc(N2CCN(C(=O)C(O)CC(C)C)CC2=O)c1` (stereo not drawn), the cytotoxicity at 10 µM was -14.7%.
For `CN(C)Cc1nnc(C2CCN(c3ncccc3Cl)CC2)n1C1CC1`, the cytotoxicity at 10 µM was -2.57%.
Turning to `COCCN(Cc1cnn(C)c1)C(=O)C1CCCN(C2CCOCC2)C1` (stereo not drawn), the cytotoxicity at 10 µM was determined as 4.76%.
For `CN(Cc1cc(-c2cccnc2)no1)C(=O)[C@@H]1CSCN1C` the value was 0.66%.
In the case of `CC(=O)NC1CCN(c2cc(C3CCNCC3)nc(C)n2)C1` (stereo not drawn), the cytotoxicity at 10 µM was -1.92%.
For `Cc1nonc1C1CCCN1C(=O)c1cc2n(n1)CCCN(C(C)C)C2` (stereo not drawn) the value was -10%; for `CN1CC2(CCCN(Cc3nnc(-c4ccco4)o3)CC2)OC1=O` (stereo not drawn), -6.12%; for `Cc1noc(CN(C)C(=O)c2n[nH]c(N)c2-c2ccccc2)n1`, -2.14%.
To `CC[C@H]1CN(C(=O)c2cnc(N3CCN(C)CC3)nc2C)CC[C@@]1(C)O` belongs -4.15%; to `NC(=O)C1CCN(CC(=O)N(Cc2ccccc2)Cc2nccs2)CC1`, -5.08%.
For `Cc1cccc(CN(C(=O)CCn2cncn2)C(C)C)c1`, the cytotoxicity at 10 µM turned out to be 8.32%.
As to `CCN1CC(C(=O)N2CC(Oc3ccccc3Cl)C2)CCC1=O` (stereo not drawn), the cytotoxicity at 10 µM is -8.62%.
For `CCc1cc(C(=O)NCC2CCN(Cc3cccc(C)n3)C2)on1` (stereo not drawn) the value was 7.69%.
For `CC(=O)c1cc(CN2C[C@@H](CN3CCCC3)[C@@H](CO)C2)n(C)c1` the value was 4.92%; for `Cc1occc1C(=O)N1CCC2(CCCN(CC3CC3)C2=O)C1` (stereo not drawn), -4.58%; for `O=C1OC2(CCNCC2)CN1CC(=O)N1CCCC1c1nccs1` (stereo not drawn), -4.92%.
For `Cc1ccccc1CN(CCN(C)C)Cc1ccccc1C(=O)O` the value was -1.97%; for `O=c1[nH]c(COc2ccccc2Cl)nc2c1CCNC2`, 1.97%; for `CCCOC1CCCN(C(=O)c2cnc(-c3csc(C)n3)nc2O)C1` (stereo not drawn), -1.97%.
Take `CN(C)C(=O)C1(Oc2ccc(Cl)cc2)CCNCC1`: the cytotoxicity at 10 µM worked out at 13.7%.
As to `CC(C)N1CCC(C(=O)N(C)C(C)c2ccon2)CC1` (stereo not drawn), the cytotoxicity at 10 µM worked out at 5.16%.
Consider `COCC[C@]1(O)CCN(C(=O)CCn2c(C)cccc2=O)C[C@H]1C`, for which the cytotoxicity at 10 µM was found to be 3.28%.
To `COc1cccc(CN2CCCC(Nc3cccc(F)c3)C2)c1O` (stereo not drawn) belongs -10.2%; to `CCn1ncnc1C(NC(=O)CC1CCN(C(C)C)CC1)C1CC1` (stereo not drawn), 8.6%; to `COc1cccc(S(=O)(=O)NC(=O)COC2CCCCC2)c1`, -0.502%.
To `CCN(C(C)=O)c1nc(CN2CCCCC2Cn2cncn2)cs1` (stereo not drawn) belongs -5.4%.
For `CCn1cc(CN2CCCN(C(=O)CCc3nccs3)CC2)cn1`, the cytotoxicity at 10 µM is -2.53%.
In the case of `CCOc1ccc(Cl)c(C(=O)N2CCN(c3ncccn3)CC2)n1`, the cytotoxicity at 10 µM was -1.9%.
For `CC(=O)N1CCN(Cc2ccc(OCc3nccn3C)cc2)CC1` the value was -2.68%; for `Cn1cnnc1C1CCCN(C(=O)NCc2ccccn2)C1` (stereo not drawn), 2.83%; for `O=C(NCCn1ccnc1)c1ccn(-c2ccccc2)n1`, 0.449%.
To `CCOCC1CCCN(C(=O)NCc2ccc(-c3ccn[nH]3)cc2)C1` (stereo not drawn) belongs -3.25%; to `CSC(C)C(=O)N1CCCN(c2ncccc2C#N)CC1` (stereo not drawn), -1.2%; to `Cc1ncc2c(n1)CN(CC(=O)Nc1nccs1)CC2`, -0.586%.
To `O=C(c1csc(C2CC2)n1)N1CCCC1Cn1cccn1` (stereo not drawn) belongs -5.53%.
For `CCNc1cc2c(nn1)CCN(C(=O)CCc1c(C)noc1C)C2`, the cytotoxicity at 10 µM is -2.47%.
To `Cc1nn(C)c(C)c1C1CCCN1C(=O)c1ccc2nnc(C)n2c1` (stereo not drawn) belongs -12.2%; to `CC(C)CC(C)N(C)C(=O)c1nc(S(C)(=O)=O)n2ccccc12` (stereo not drawn), -9.24%.
On to `CS(=O)(=O)c1cccc(C(=O)N2CCCC(n3cccn3)C2)c1` (stereo not drawn), for which the cytotoxicity at 10 µM was -8.77%.
On to `Cc1ncncc1C(=O)N1CCCC1c1c(C)nn(C)c1Cl` (stereo not drawn), for which the cytotoxicity at 10 µM is -12.2%.
To `CC(C)C(C)NC(=O)Nc1ccc(F)c(C(N)=O)c1` (stereo not drawn) belongs -6.54%; to `CCc1nc(CN2CCCC(NCc3nnc(C4CC4)n3C)C2)no1` (stereo not drawn), -2.97%.
For the molecule `O=C(O)[C@]12CCCN(Cc3ccccc3)C[C@H]1CN(c1ncccn1)C2`, the cytotoxicity at 10 µM was -8.33%.
For `Cc1ccc(CN2CCC3(CCN(c4cnn(C)c4)C3=O)C2)s1` (stereo not drawn) the value was -70%; for `Cc1nnc(N2CCCC3(CN(Cc4ccc(C)s4)CCO3)C2)o1` (stereo not drawn), -14.6%.
For `CCS(=O)(=O)N1CCC2(CN(c3ccsc3)C(=O)CN2C)C1` (stereo not drawn), the cytotoxicity at 10 µM amounted to 7.31%.
As for `COCCO[C@H]1CCN(C(=O)c2cccnc2)[C@H]1Cc1cnn(C)c1`, the cytotoxicity at 10 µM was determined as 4%.
`Cc1occc1C(=O)N1CCC2(CCN(Cc3nccs3)C2)CC1`: the cytotoxicity at 10 µM is -12.5%.
For `CCOCC1CN(Cc2csc(C)n2)Cc2nccn2C1` (stereo not drawn) the value was 5.98%; for `Cn1nnc2c1C(COCc1ccccn1)CN(C(=O)c1ccsc1)C2` (stereo not drawn), 13.6%; for `Cc1ccc(C(CCNCCN(C)C)C2CCOC(C)(C)C2)cc1` (stereo not drawn), 3.46%.
To `O=C(c1cccnc1-c1ccoc1)N1C[C@@H]2CC[C@H]1C2` belongs 6.3%.
For `CCCNc1ncc(CN2C[C@@H]3CC[C@H]2CN(C2CCOCC2)C3)cn1` the value was -7.84%.
